In data set [1] the test system is Rattus norvegicus. The experiment in a line: Ratio of GH release stimulated by 300 ug/kg of compound to that of GH release stimulated by 300 ug/kg of hexarelin in infant rat (sc injection). It is filed as functional. Summed up: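 Male 10-day-old Sprague-Dawley pups, about 25 g, eight per group. Dosed sc at 300 µg/kg, with solvent as DMSO at final 1:300 dilution. Killed by decapitation 15 min later; trunk-blood plasma GH measured by RIA against the NIDDK rat standard, in ng/mL. Response compared with hexarelin at the same dose.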

The target of data set [2] is T1, Growth hormone secretagogue receptor type 1 (Homo sapiens, UniProt Q92847). Nature of the data set: Binding affinity towards cloned human Growth hormone secretagogue receptor type I in LLC PK-1 cells using [125I][His9]-ghrelin as radioligand. It is filed as cell-based.
Data set [3] has as its target T1, Growth hormone secretagogue receptor type 1. Nature of the data set: Binding affinity towards human pituitary Growth hormone secretagogue receptor using [125I][Tyr4]-ghrelin as radioligand.
Data set [4] relates to Canis familiaris. The experiment in a line: Concentration in dogs after oral administration at dose of 1 mg/kg after 180 min. It is filed as ADME, organism-based, Canis lupus familiaris. Also noted: dose 1 mg/kg, route oral. The conditions noted are these: dog, in vivo, 3 h. Summed up:
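Beagle dogs (4–6, 2–3 years, 11–15 kg, both sexes) dosed 1 mg/kg through an oral-gastric cannula in randomized sequence. Blood drawn from the cephalic vein at −20 min, then at 15–180 min into EDTA tubes. Plasma GH measured by canine GH RIA (sensitivity 0.4 ng/mL). Peak GH and AUC0–180 min by trapezoid method reported as mean ± SEM; sexes pooled.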

Data set [5] is described as follows: Stimulating GH secretion in dogs after oral administration at dose of 1 mg/kg.

Non-standard residues stand in square brackets, D forms with d. Residues, ends and D or L forms follow the SMILES beside them. dTrp(2-Me) = Cc1[nH]c2ccccc2c1C[C@@H](N)C(=O)O

Usually IC50 stands for the point on the concentration scale where inhibition reaches its midpoint. A low value points to inhibition by little substance.

T1 sequence (Q92847 whole entry): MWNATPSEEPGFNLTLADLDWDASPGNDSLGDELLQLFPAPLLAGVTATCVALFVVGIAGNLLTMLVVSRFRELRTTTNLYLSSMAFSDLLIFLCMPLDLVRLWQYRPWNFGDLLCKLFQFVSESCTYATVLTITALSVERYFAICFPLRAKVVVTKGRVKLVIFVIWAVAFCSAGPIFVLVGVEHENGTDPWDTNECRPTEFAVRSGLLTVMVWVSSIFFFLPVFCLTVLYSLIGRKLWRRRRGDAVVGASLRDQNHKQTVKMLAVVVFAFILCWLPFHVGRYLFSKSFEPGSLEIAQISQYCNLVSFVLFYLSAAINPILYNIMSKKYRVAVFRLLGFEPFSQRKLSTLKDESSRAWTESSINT

In the case of `CC(=O)N[C@@H](Cc1c[nH]c2ccccc12)NC(=O)[C@@H](Cc1c[nH]c2ccccc12)NC(=O)C(C)(C)N(C)C`, in data set [1], the Ratio is listed as 0.15. For the same molecule, the IC50 is 440 nM in data set [2] and 20.1 nM in data set [3].
On to `CCC(=O)N[C@@H](Cc1c[nH]c2ccccc12)NC(=O)[C@@H](Cc1c[nH]c2ccccc12)NC(=O)C(C)(C)N`, for which, in data set [1], the Ratio is 0.69. Moreover, the IC50 in data set [2] was determined as 460 nM; in data set [3], 185 nM.
Consider `O=CN[C@@H](Cc1c[nH]c2ccccc12)NC(=O)[C@@H](Cc1c[nH]c2ccccc12)NC(=O)C1CCNCC1`, for which, in data set [1], the Ratio is 0.82. Moreover, the IC50 in data set [2] came to 1160 nM; in data set [3], 391 nM.
On to `NC1(C(=O)N[C@H](Cc2c[nH]c3ccccc23)C(=O)N[C@H](Cc2c[nH]c3ccccc23)NC=O)CCNCC1`, for which, in data set [1], the Ratio stood at 0.95. For the same molecule, the IC50 in data set [2] is 337 nM; in data set [3] it was 1790 nM.
Take `CC(C)(N)C(=O)N[C@H](COCc1ccccc1)C(=O)N1CCC2(CC1)CN(S(C)(=O)=O)c1ccccc12` [IBUTAMOREN]: the “GH AUC 0-180” value in data set [4] amounted to 544.55 µg·min/L.
On to `CNC(C)(C)C(=O)N[C@H](Cc1c[nH]c2ccccc12)C(=O)N(C)[C@H](Cc1c[nH]c2ccccc12)NC(C)=O`, for which the “GH AUC 0-180” value in data set [4] was 262.43 µg·min/L. The IC50 in data set [2] is 29.5 nM; in data set [3], 25.6 nM.
Turning to `CNC(C)(C)C(=O)N[C@H](Cc1c[nH]c2ccccc12)C(=O)N[C@H](Cc1c[nH]c2ccccc12)NC=O`, the Ratio in data set [1] turned out to be 0.64. For the same molecule, the 50% inhibitory concentration (IC50) in data set [2] came to 22.7 nM; in data set [3], 39 nM.
Molecule `Cc1[nH]c2ccccc2c1C[C@@H](NC(=O)[C@@H](N)Cc1cnc[nH]1)C(=O)N[C@@H](C)C(=O)N[C@@H](Cc1c[nH]c2ccccc12)C(=O)N[C@H](Cc1ccccc1)C(=O)N[C@@H](CCCCN)C(N)=O` [EXAMORELIN] (H-H[dTrp(2-Me)]AW[dF]K-NH2) registered an IC50 in data set [3] of 18 nM.
`CCNC(=O)N[C@@H](Cc1c[nH]c2ccccc12)NC(=O)[C@@H](Cc1c[nH]c2ccccc12)NC(=O)C(C)(C)N`: the “GH AUC 0-180” value in data set [4] stood at 79.54 µg·min/L. Besides, the IC50 was found to be 162 nM in data set [2] and 16.9 nM in data set [3].
`CNC(C)(C)C(=O)N[C@H](Cc1c[nH]c2ccccc12)C(=O)N[C@H](Cc1c[nH]c2ccccc12)NC(C)=O`: the “GH AUC 0-180” value in data set [4] was 85.85 µg·min/L. The molecule also registered a GH peak in data set [5] of 1.1 µg/L. Besides, the Ratio in data set [1] is recorded as 1.38. The IC50 in data set [2] amounted to 58 nM; in data set [3], 74 nM.
Take `CC(C)(N)C(=O)N[C@H](Cc1c[nH]c2ccccc12)C(=O)N[C@H](Cc1c[nH]c2ccccc12)NC(=O)C1CCCCN1` (stereo not given in full): the “GH AUC 0-180” value in data set [4] is 87.06 µg·min/L. The results for the IC50 in data set [2] and in data set [3] were 116 nM and 21.5 nM, respectively.
As to `CC(C)(N)C(=O)N[C@H](Cc1c[nH]c2ccccc12)C(=O)N[C@H](Cc1c[nH]c2ccccc12)NC=O` [MACIMORELIN], in data set [4], the “GH AUC 0-180” value was 675.35 µg·min/L. The molecule also registered a GH peak in data set [5] of 5.5 µg/L. Moreover, the Ratio in data set [1] is 1.31. In addition, the IC50 in data set [2] was found to be 123 nM; in data set [3], 22.9 nM.
Regarding `CC(=O)N[C@@H](Cc1c[nH]c2ccccc12)NC(=O)[C@@H](Cc1c[nH]c2ccccc12)NC(=O)C(C)(C)N`, the Ratio in data set [1] worked out at 0.77. Further, the concentration for half-maximal inhibition (IC50) in data set [2] is 228 nM; in data set [3] it was 3850 nM.
Take `CCC(=O)N[C@@H](Cc1c[nH]c2ccccc12)NC(=O)[C@@H](Cc1c[nH]c2ccccc12)NC(=O)C(C)(C)NC`: the Ratio in data set [1] was 0.93. Moreover, the IC50 is 167 nM in data set [2] and above 10000 nM in data set [3].
The like results for `CNC(C)(C)C(=O)N[C@H](Cc1c[nH]c2ccccc12)C(=O)N[C@H](Cc1c[nH]c2ccccc12)NC(=O)CC(C)C` were, in that order, 0.1, 397 nM and 213 nM.
The corresponding values for `CC(C)CC(=O)N[C@@H](Cc1c[nH]c2ccccc12)NC(=O)[C@@H](Cc1c[nH]c2ccccc12)NC(=O)C(C)(C)N` are 0.24, 535 nM and 59.8 nM.
Consider `CC(=O)N[C@@H](Cc1c[nH]c2ccccc12)NC(=O)[C@@H](Cc1c[nH]c2ccccc12)NC(=O)C1CCNCC1`, for which the Ratio in data set [1] came to 0.53. Also, the figures for the IC50 in data set [2] and in data set [3] were 807 nM and above 10000 nM, respectively.
The like results for `CCOC(=O)N[C@@H](Cc1c[nH]c2ccccc12)NC(=O)[C@@H](Cc1c[nH]c2ccccc12)NC(=O)C(C)(C)N` were, in that order, 0.2, 122 nM and 16.2 nM.
Regarding `O=CN[C@@H](Cc1c[nH]c2ccccc12)NC(=O)[C@@H](Cc1c[nH]c2ccccc12)NS(=O)(=O)c1ccccc1`, the Ratio in data set [1] worked out at 0.14.
The same measure, in the same setting: next, `CS(=O)(=O)N[C@H](Cc1c[nH]c2ccccc12)C(=O)N[C@H](Cc1c[nH]c2ccccc12)NC=O`: 0.09.
On the same count and under the same terms, the value for `CC(C)(N)C(=O)N[C@H](Cc1c[nH]c2ccccc12)C(=O)N[C@H](Cc1c[nH]c2ccccc12)NC(=O)Cc1ccccc1` was 0.11; that for `CC(C)(N)C(=O)N[C@](C)(Cc1c[nH]c2ccccc12)C(=O)N[C@H](Cc1c[nH]c2ccccc12)NC=O` was 0.12.
On to `Cc1[nH]c2ccccc2c1C[C@@H](NC(=O)[C@H](Cc1c[nH]cn1)NC(=O)[C@H](C)NC(=O)[C@@H](N)Cc1ccc(O)cc1)C(=O)N[C@@H](C)C(=O)N[C@@H](Cc1c[nH]c2ccccc12)C(=O)N[C@H](Cc1ccccc1)C(=O)N[C@@H](CCCCN)C(N)=O` (H-YAH[dTrp(2-Me)]AW[dF]K-NH2), for which the IC50 in data set [2] stood at 286 nM; in data set [3], 12 nM.
